Experimental data: ChEMBL document CHEMBL2157922, “Synthesis and antifungal activity of diverse C-2 pyridinyl and pyridinylvinyl substituted quinolines” (2012)
Values after ≈ are worked out from the molar mass of the structure shown. Each block holds one compound with its values, some of them ahead of it.

What was measured:
Saccharomyces cerevisiae = assay: Antifungal activity against Saccharomyces cerevisiae ATCC 9763 after 48 hrs by broth microdilution technique; assay type: functional; settings: ATCC 9763, 48 h
Procedure, shortened: (§1)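 Yeasts were tested by CLSI broth microdilution in RPMI-1640 buffered to pH 7.0 with MOPS, with compound from 250 down to 0.98 in DMSO stocks. Trays were held at 30 °C in a moist, dark chamber. MIC100, the lowest concentration giving total visual inhibition against the growth control, was read by eye at 48 h.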

Candida albicans [1] = assay: Antifungal activity against Candida albicans ATCC 10231 after 48 hrs by broth microdilution technique; assay type: functional; settings: ATCC 10231, 48 h; procedure, shortened: as §1
Nannizzia gypsea = assay: Antifungal activity against Microsporum gypseum CCC 115 after 48 hrs by broth microdilution technique; assay type: functional; settings: CCC 115, 48 h
Procedure, shortened: (§2)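 Moulds and dermatophytes were run by CLSI broth microdilution in MOPS-buffered RPMI-1640 at pH 7.0. Aspergillus was incubated at 30 °C and dermatophytes at 28–30 °C, in a moist, dark chamber. MIC100, the lowest concentration with no visible growth, was read visually at a time set by growth of the control fungus.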

Trichophyton rubrum = assay: Antifungal activity against Trichophyton rubrum CCC 113 after 48 hrs by broth microdilution technique; assay type: functional; settings: CCC 113, 48 h
Aspergillus niger = assay: Antifungal activity against Aspergillus niger ATCC 9029 after 48 hrs by broth microdilution technique; assay type: functional; settings: ATCC 9029, 48 h; procedure, shortened: as §2
Aspergillus flavus = assay: Antifungal activity against Aspergillus flavus ATCC 9170 after 48 hrs by broth microdilution technique; assay type: functional; settings: ATCC 9170, 48 h; procedure, shortened: as §2
Aspergillus fumigatus = assay: Antifungal activity against Aspergillus fumigatus ATCC 26934 after 48 hrs by broth microdilution technique; assay type: functional; settings: ATCC 26934, 48 h; procedure, shortened: as §2
[2] = tested on: Trichophyton mentagrophytes; assay: Antifungal activity against Trichophyton mentagrophytes ATCC 9972 after 48 hrs by broth microdilution technique; assay type: functional; settings: ATCC 9972, 48 h; procedure, shortened: as §2
Cryptococcus neoformans [3] = assay: Antifungal activity against Cryptococcus neoformans ATCC 32264 after 48 hrs by broth microdilution technique; assay type: functional; settings: ATCC 32264, 48 h; procedure, shortened: as §1
Pichia kudriavzevii = assay: Antifungal activity against Candida krusei CCC 117 after 48 hrs by broth microdilution technique; assay type: functional; settings: CCC 117, 48 h
Nakaseomyces glabratus = assay: Antifungal activity against Candida glabrata CCC 115 after 48 hrs by broth microdilution technique; assay type: functional; settings: CCC 115, 48 h
Candida tropicalis = assay: Antifungal activity against Candida tropicalis CCC 131 after 48 hrs by broth microdilution technique; assay type: functional; settings: CCC 131, 48 h
Candida albicans [4] = assay: Antifungal activity against Candida albicans CCC 128 after 48 hrs by broth microdilution technique; assay type: functional; settings: CCC 128, 48 h
Candida albicans [5] = assay: Antifungal activity against Candida albicans CCC 126 after 48 hrs by broth microdilution technique; assay type: functional; settings: CCC 126, 48 h
Cryptococcus neoformans [6] = assay: Antifungal activity against Cryptococcus neoformans IM 983036 after 48 hrs by broth microdilution technique; assay type: functional; settings: IM 983036, 48 h
Procedure, shortened: (§3)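 C. neoformans was tested by 96-well RPMI-1640 microdilution, with DMSO-matched growth and sterility control wells. Plates were incubated 48 h at 30 °C in a moist, dark chamber and read at OD405. % inhibition = 100 − (CTW − SCW)/(GCW − SCW), in duplicate. For the clinical isolates, MIC80 and MIC50 are the lowest concentrations giving 80% and 50% inhibition.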

Cryptococcus neoformans [7] = assay: Antifungal activity against Cryptococcus neoformans IM 972724 after 48 hrs by broth microdilution technique; assay type: functional; settings: IM 972724, 48 h; procedure, shortened: as §3
Cryptococcus neoformans [8] = assay: Antifungal activity against Cryptococcus neoformans IM 972751 after 48 hrs by broth microdilution technique; assay type: functional; settings: IM 972751, 48 h; procedure, shortened: as §3
Candida albicans [9] = assay: Antifungal activity against Candida albicans CCC 130 after 24 hrs by broth microdilution technique; settings: CCC 130, 24 h
Candida albicans [10] = assay: Antifungal activity against Candida albicans CCC 129 after 48 hrs by broth microdilution technique; assay type: functional; settings: CCC 129, 48 h
Candida albicans [11] = assay: Antifungal activity against Candida albicans CCC 130 after 48 hrs by broth microdilution technique; assay type: functional; settings: CCC 130, 48 h
Candida albicans [12] = assay: Antifungal activity against Candida albicans CCC 127 after 48 hrs by broth microdilution technique; assay type: functional; settings: CCC 127, 48 h
Cryptococcus neoformans [13] = assay: Antifungal activity against Cryptococcus neoformans IM 00319 after 48 hrs by broth microdilution technique; assay type: functional; settings: IM 00319, 48 h; procedure, shortened: as §3
Candida albicans [14] = assay: Antifungal activity against Candida albicans ATCC 10231 at 31.2 ug/ml after 24 hrs; assay type: functional; settings: ATCC 10231, 24 h
Procedure, shortened: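 C. albicans was grown in 96-well RPMI-1640 broth microdilution with compound wells diluted from DMSO stocks. Growth wells with matched DMSO and sterility wells were included. After 24 h at 30 °C in a moist, dark chamber, OD405 was read. % inhibition = 100 − (CTW − SCW)/(GCW − SCW) OD, done in duplicate.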

Candida albicans [15] = assay: Antifungal activity against Candida albicans CCC 125 after 48 hrs by broth microdilution technique; assay type: functional; settings: CCC 125, 48 h
Cryptococcus neoformans [16] = assay: Antifungal activity against Cryptococcus neoformans IM 042074 after 48 hrs by broth microdilution technique; assay type: functional; settings: IM 042074, 48 h; procedure, shortened: as §3
Candida parapsilosis = assay: Antifungal activity against Candida parapsilosis CCC 124 after 48 hrs by broth microdilution technique; assay type: functional; settings: Lodderomyces parapsilosis, CCC 124, 48 h
Cryptococcus neoformans [17] = assay: Antifungal activity against Cryptococcus neoformans IM 983040 after 48 hrs by broth microdilution technique; assay type: functional; settings: IM 983040, 48 h; procedure, shortened: as §3

- MIC (Saccharomyces cerevisiae): > 250 µg/mL
- MIC (Candida albicans [1]): > 250 µg/mL
- MIC (Nannizzia gypsea): 31 µg/mL (≈ 129 µM)
- MIC (Trichophyton rubrum): 31 µg/mL (≈ 129 µM)
- MIC (Aspergillus niger): > 250 µg/mL
- MIC (Aspergillus flavus): > 250 µg/mL
- MIC (Aspergillus fumigatus): > 250 µg/mL
- MIC [2]: 62 µg/mL (≈ 258 µM)
- MIC (Cryptococcus neoformans [3]): 125 µg/mL (≈ 519 µM)
Compound: Clc1cccc2ccc(-c3ccncc3)nc12
- MFC (Nannizzia gypsea): 62 µg/mL (≈ 258 µM)
- MFC (Trichophyton rubrum): 62 µg/mL (≈ 258 µM)
- MFC [2]: 125 µg/mL (≈ 519 µM)
- MFC (Cryptococcus neoformans [3]): 250 µg/mL (≈ 1040 µM)

- MIC (Saccharomyces cerevisiae): > 250 µg/mL
- MIC (Candida albicans [1]): > 250 µg/mL
- MIC (Nannizzia gypsea): 250 µg/mL (≈ 937 µM)
- MIC (Trichophyton rubrum): 250 µg/mL (≈ 937 µM)
- MIC (Aspergillus niger): > 250 µg/mL
- MIC (Aspergillus flavus): 250 µg/mL (≈ 937 µM)
- MIC (Aspergillus fumigatus): 250 µg/mL (≈ 937 µM)
- MIC [2]: 250 µg/mL (≈ 937 µM)
- MIC (Cryptococcus neoformans [3]): > 250 µg/mL
Compound: Clc1ccc2nc(/C=C/c3cccnc3)ccc2c1
- MFC (Nannizzia gypsea): > 250 µg/mL
- MFC (Trichophyton rubrum): > 250 µg/mL
- MFC (Aspergillus flavus): > 250 µg/mL
- MFC (Aspergillus fumigatus): > 250 µg/mL
- MFC [2]: > 250 µg/mL

- MIC50 (Pichia kudriavzevii): > 250 µg/mL
- MIC80 (Pichia kudriavzevii): > 250 µg/mL
- MIC50 (Nakaseomyces glabratus): > 250 µg/mL
- MIC80 (Nakaseomyces glabratus): > 250 µg/mL
- MIC50 (Candida tropicalis): 31.2 µg/mL (≈ 117 µM)
- MIC80 (Candida tropicalis): 125 µg/mL (≈ 469 µM)
- MIC (Saccharomyces cerevisiae): 125 µg/mL (≈ 469 µM)
- MIC50 (Candida albicans [4]): 62.5 µg/mL (≈ 234 µM)
- MIC80 (Candida albicans [4]): 125 µg/mL (≈ 469 µM)
- MIC (Candida albicans [1]): 125 µg/mL (≈ 469 µM)
- MIC50 (Candida albicans [1]): 15.6 µg/mL (≈ 58.5 µM)
- MIC80 (Candida albicans [1]): 31.2 µg/mL (≈ 117 µM)
- MIC (Nannizzia gypsea): 62 µg/mL (≈ 232 µM)
- MIC50 (Candida albicans [5]): 31.2 µg/mL (≈ 117 µM)
- MIC80 (Candida albicans [5]): 62.5 µg/mL (≈ 234 µM)
- MIC50 (Cryptococcus neoformans [6]): 7.8 µg/mL (≈ 29.2 µM)
- MIC80 (Cryptococcus neoformans [6]): 62.5 µg/mL (≈ 234 µM)
- MIC50 (Cryptococcus neoformans [7]): 31.2 µg/mL (≈ 117 µM)
- MIC80 (Cryptococcus neoformans [7]): 62.5 µg/mL (≈ 234 µM)
- MIC (Trichophyton rubrum): 62 µg/mL (≈ 232 µM)
- MIC50 (Cryptococcus neoformans [8]): 15.6 µg/mL (≈ 58.5 µM)
- MIC80 (Cryptococcus neoformans [8]): 31.2 µg/mL (≈ 117 µM)
- MIC50 (Candida albicans [9]): 31.2 µg/mL (≈ 117 µM)
- MIC (Aspergillus niger): 250 µg/mL (≈ 937 µM)
- MIC50 (Candida albicans [10]): 31.2 µg/mL (≈ 117 µM)
- MIC80 (Candida albicans [10]): 62.5 µg/mL (≈ 234 µM)
- MIC80 (Candida albicans [11]): 62.5 µg/mL (≈ 234 µM)
- MIC50 (Candida albicans [12]): 31.2 µg/mL (≈ 117 µM)
- MIC80 (Candida albicans [12]): 62.5 µg/mL (≈ 234 µM)
- MIC50 (Cryptococcus neoformans [13]): 31.2 µg/mL (≈ 117 µM)
- MIC80 (Cryptococcus neoformans [13]): 62.5 µg/mL (≈ 234 µM)
- MIC (Aspergillus flavus): 250 µg/mL (≈ 937 µM)
- MIC50 (Candida albicans [15]): 31.2 µg/mL (≈ 117 µM)
- MIC80 (Candida albicans [15]): 125 µg/mL (≈ 469 µM)
- MIC50 (Cryptococcus neoformans [16]): 15.6 µg/mL (≈ 58.5 µM)
- MIC80 (Cryptococcus neoformans [16]): 62.5 µg/mL (≈ 234 µM)
- MIC50 (Candida parapsilosis): > 250 µg/mL
- MIC80 (Candida parapsilosis): > 250 µg/mL
- MIC (Aspergillus fumigatus): 250 µg/mL (≈ 937 µM)
- MIC50 (Cryptococcus neoformans [17]): 15.6 µg/mL (≈ 58.5 µM)
- MIC80 (Cryptococcus neoformans [17]): 62.5 µg/mL (≈ 234 µM)
- MIC [2]: 62 µg/mL (≈ 232 µM)
- MIC (Cryptococcus neoformans [3]): 125 µg/mL (≈ 469 µM)
- MIC50 (Cryptococcus neoformans [3]): 15.6 µg/mL (≈ 58.5 µM)
- MIC80 (Cryptococcus neoformans [3]): 31.2 µg/mL (≈ 117 µM)
Compound: Clc1ccc2nc(/C=C/c3ccncc3)ccc2c1
- MFC (Saccharomyces cerevisiae): > 250 µg/mL
- MFC (Candida albicans [1]): > 250 µg/mL
- MFC (Nannizzia gypsea): 125 µg/mL (≈ 469 µM)
- MFC (Trichophyton rubrum): 125 µg/mL (≈ 469 µM)
- MFC (Aspergillus niger): > 250 µg/mL
- MFC (Aspergillus flavus): > 250 µg/mL
- inhibition at 31.2 µg/mL (Candida albicans [14]): 80%
- MFC (Aspergillus fumigatus): > 250 µg/mL
- MFC [2]: 125 µg/mL (≈ 469 µM)
- MFC (Cryptococcus neoformans [3]): 250 µg/mL (≈ 937 µM)
